Experimental data taken from ChEMBL document CHEMBL5058577, “EUbOPEN Chemogenomics Library 2 (Multiplex)” (2022).

Tested on: Fibroblast
Experiment: Multiplex assay against human fibroblast
Assay type: toxicity, cell-based
How it was run: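 Live cells carried four stains from seeding: Hoechst33342, BioTracker Green Microtubule Cytoskeleton Dye, MitoTracker Red and Annexin V Alexa Fluor 680. They were imaged on a CQ1 microscope at 37°C and 5% CO2 after compound addition. Using CellPathfinder machine-learning gating, cells were split into Hoechst high-intensity objects or normal cells, normal cells into healthy, pyknosed or fragmented nuclei, and pyknosed cells into mitotic or apoptotic; tubulin, mitochondrial-mass and membrane-permeability phenotypes are per cents of healthy-nucleus cells.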

[1] = 12 h, 1 µM, compound concentration 1 uM, replicate 1
[2] = 12 h, 1 µM, compound concentration 1 uM, replicate 2
[3] = 12 h, 10 µM, compound concentration 10 uM, replicate 1
[4] = 12 h, 10 µM, compound concentration 10 uM, replicate 2
[5] = 24 h, 1 µM, compound concentration 1 uM, replicate 1
[6] = 24 h, 1 µM, compound concentration 1 uM, replicate 2
[7] = 24 h, 10 µM, compound concentration 10 uM, replicate 1
[8] = 24 h, 10 µM, compound concentration 10 uM, replicate 2
[9] = 48 h, 1 µM, compound concentration 1 uM, replicate 1
[10] = 48 h, 1 µM, compound concentration 1 uM, replicate 2
[11] = 48 h, 10 µM, compound concentration 10 uM, replicate 1
[12] = 48 h, 10 µM, compound concentration 10 uM, replicate 2

For C[C@H](NC(=O)CNC(=O)c1cccc(Cl)c1)c1ccccc1, the “Population Apoptotic (%)” value [1] was 50%, the “Population Fragmented Nuclei (%)” value [1] was 18% and the “Population Healthy Nuclei (%)” value [1] was 71%. The “Population Hoechst High Intensity Objects (%)” value [1] was 0%, the “Population Membrane Permeable-Phenotype (%)” value [1] was 0% and the “Population Mitochondria Different-Phenotype (%)” value [1] was 4%. The “Population Mitotic Cells (%)” value [1] was 50%, the “Population Normal (%)” value [1] was 100% and the “Population Pyknosed Nuclei (%)” value [1] was 10%. The “Population Tubulin-Different-Phenotype (%)” value [1] was 17%, the “Total Cell Count” value [1] was 94 and the “Population Apoptotic (%)” value [2] was 44%. The “Population Fragmented Nuclei (%)” value [2] was 28%, the “Population Healthy Nuclei (%)” value [2] was 53% and the “Population Hoechst High Intensity Objects (%)” value [2] was 3%. The “Population Membrane Permeable-Phenotype (%)” value [2] was 6%, the “Population Mitochondria Different-Phenotype (%)” value [2] was 2% and the “Population Mitotic Cells (%)” value [2] was 56%. For the same compound, the “Population Normal (%)” value [2] was 96%, the “Population Pyknosed Nuclei (%)” value [2] was 18% and the “Population Tubulin-Different-Phenotype (%)” value [2] was 41%. The “Total Cell Count” value [2] was 140, the “Population Apoptotic (%)” value [3] was 48% and the “Population Fragmented Nuclei (%)” value [3] was 15%. The “Population Healthy Nuclei (%)” value [3] was 58%, the “Population Hoechst High Intensity Objects (%)” value [3] was 2% and the “Population Membrane Permeable-Phenotype (%)” value [3] was 0%. The “Population Mitochondria Different-Phenotype (%)” value [3] was 8%, the “Population Mitotic Cells (%)” value [3] was 51% and the “Population Normal (%)” value [3] was 97%. For the same compound, the “Population Pyknosed Nuclei (%)” value [3] was 26%, the “Population Tubulin-Different-Phenotype (%)” value [3] was 35% and the “Total Cell Count” value [3] was 106. For the same compound, the “Population Apoptotic (%)” value [4] was 43%, the “Population Fragmented Nuclei (%)” value [4] was 31% and the “Population Healthy Nuclei (%)” value [4] was 43%. For the same compound, the “Population Hoechst High Intensity Objects (%)” value [4] was 1%, the “Population Membrane Permeable-Phenotype (%)” value [4] was 13% and the “Population Mitochondria Different-Phenotype (%)” value [4] was 3%. The “Population Mitotic Cells (%)” value [4] was 56%, the “Population Normal (%)” value [4] was 98% and the “Population Pyknosed Nuclei (%)” value [4] was 24%. The “Population Tubulin-Different-Phenotype (%)” value [4] was 54%, the “Total Cell Count” value [4] was 124 and the “Population Apoptotic (%)” value [5] was 43%. The “Population Fragmented Nuclei (%)” value [5] was 17%, the “Population Healthy Nuclei (%)” value [5] was 65% and the “Population Hoechst High Intensity Objects (%)” value [5] was 1%. For the same compound, the “Population Membrane Permeable-Phenotype (%)” value [5] was 1%, the “Population Mitochondria Different-Phenotype (%)” value [5] was 3% and the “Population Mitotic Cells (%)” value [5] was 56%. The “Population Normal (%)” value [5] was 98%, the “Population Pyknosed Nuclei (%)” value [5] was 17% and the “Population Tubulin-Different-Phenotype (%)” value [5] was 25%. The “Total Cell Count” value [5] was 93, the “Population Apoptotic (%)” value [6] was 33% and the “Population Fragmented Nuclei (%)” value [6] was 30%. For the same compound, the “Population Healthy Nuclei (%)” value [6] was 50%, the “Population Hoechst High Intensity Objects (%)” value [6] was 3% and the “Population Membrane Permeable-Phenotype (%)” value [6] was 8%. The “Population Mitochondria Different-Phenotype (%)” value [6] was 4%, the “Population Mitotic Cells (%)” value [6] was 66% and the “Population Normal (%)” value [6] was 96%. The “Population Pyknosed Nuclei (%)” value [6] was 19%, the “Population Tubulin-Different-Phenotype (%)” value [6] was 42% and the “Total Cell Count” value [6] was 145. The “Population Apoptotic (%)” value [7] was 52%, the “Population Fragmented Nuclei (%)” value [7] was 14% and the “Population Healthy Nuclei (%)” value [7] was 61%. The “Population Hoechst High Intensity Objects (%)” value [7] was 2%, the “Population Membrane Permeable-Phenotype (%)” value [7] was 1% and the “Population Mitochondria Different-Phenotype (%)” value [7] was 3%. The “Population Mitotic Cells (%)” value [7] was 48%, the “Population Normal (%)” value [7] was 97% and the “Population Pyknosed Nuclei (%)” value [7] was 24%. The “Population Tubulin-Different-Phenotype (%)” value [7] was 45%, the “Total Cell Count” value [7] was 107 and the “Population Apoptotic (%)” value [8] was 56%. For the same compound, the “Population Fragmented Nuclei (%)” value [8] was 33%, the “Population Healthy Nuclei (%)” value [8] was 45% and the “Population Hoechst High Intensity Objects (%)” value [8] was 5%. The “Population Membrane Permeable-Phenotype (%)” value [8] was 5%, the “Population Mitochondria Different-Phenotype (%)” value [8] was 7% and the “Population Mitotic Cells (%)” value [8] was 43%. For the same compound, the “Population Normal (%)” value [8] was 94%, the “Population Pyknosed Nuclei (%)” value [8] was 20% and the “Population Tubulin-Different-Phenotype (%)” value [8] was 64%. For the same compound, the “Total Cell Count” value [8] was 118, the “Population Apoptotic (%)” value [9] was 33% and the “Population Fragmented Nuclei (%)” value [9] was 20%. The “Population Healthy Nuclei (%)” value [9] was 67%, the “Population Hoechst High Intensity Objects (%)” value [9] was 1% and the “Population Membrane Permeable-Phenotype (%)” value [9] was 0%. The “Population Mitochondria Different-Phenotype (%)” value [9] was 0%, the “Population Mitotic Cells (%)” value [9] was 66% and the “Population Normal (%)” value [9] was 98%. For the same compound, the “Population Pyknosed Nuclei (%)” value [9] was 12%, the “Population Tubulin-Different-Phenotype (%)” value [9] was 26% and the “Total Cell Count” value [9] was 95. For the same compound, the “Population Apoptotic (%)” value [10] was 40%, the “Population Fragmented Nuclei (%)” value [10] was 29% and the “Population Healthy Nuclei (%)” value [10] was 52%. The “Population Hoechst High Intensity Objects (%)” value [10] was 3%, the “Population Membrane Permeable-Phenotype (%)” value [10] was 4% and the “Population Mitochondria Different-Phenotype (%)” value [10] was 2%. The “Population Mitotic Cells (%)” value [10] was 60%, the “Population Normal (%)” value [10] was 96% and the “Population Pyknosed Nuclei (%)” value [10] was 17%. For the same compound, the “Population Tubulin-Different-Phenotype (%)” value [10] was 44%, the “Total Cell Count” value [10] was 147 and the “Population Apoptotic (%)” value [11] was 68%. The “Population Fragmented Nuclei (%)” value [11] was 15%, the “Population Healthy Nuclei (%)” value [11] was 56% and the “Population Hoechst High Intensity Objects (%)” value [11] was 7%. For the same compound, the “Population Membrane Permeable-Phenotype (%)” value [11] was 1%, the “Population Mitochondria Different-Phenotype (%)” value [11] was 15% and the “Population Mitotic Cells (%)” value [11] was 31%. For the same compound, the “Population Normal (%)” value [11] was 92%, the “Population Pyknosed Nuclei (%)” value [11] was 27% and the “Population Tubulin-Different-Phenotype (%)” value [11] was 50%. The “Total Cell Count” value [11] was 112, the “Population Apoptotic (%)” value [12] was 69% and the “Population Fragmented Nuclei (%)” value [12] was 38%. The “Population Healthy Nuclei (%)” value [12] was 50%, the “Population Hoechst High Intensity Objects (%)” value [12] was 4% and the “Population Membrane Permeable-Phenotype (%)” value [12] was 6%. The “Population Mitochondria Different-Phenotype (%)” value [12] was 5%, the “Population Mitotic Cells (%)” value [12] was 30% and the “Population Normal (%)” value [12] was 95%. For the same compound, the “Population Pyknosed Nuclei (%)” value [12] was 11%, the “Population Tubulin-Different-Phenotype (%)” value [12] was 67% and the “Total Cell Count” value [12] was 121.
